# Only some compounds are listed: those with a hit (about 3.4% of all), similar ones and a draw of the others.
# MC4R antagonist: MC4R antagonists of cAMP signaling, primary screen, cell-based, TR-FRET, antagonist arm of biased-ligand search; AID 540295, 2011; Melanocortin receptor 4 (Homo sapiens), P32245; inhibition, % at 6.5 µM; actives 0.48% (n = 360,000); MC4R-expressing cells, MTII-stimulated cAMP, LANCE TR-FRET;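 active = inhibition above its plate's cutoff, the mean of tested wells on that plate plus 3 SD, cut at about 29% in these data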;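 also: 0% = Melanotan II alone and 100% = Melanotan II plus saturating MCL0020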
#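 System: U2OS cells stably expressing human melanocortin 4 receptor (MC4R). Reagent: Melanotan II challenge after compound preincubation. Doses: 6.5 µM. Times: 30-min compound, 1-h challenge, 1-h detection, room temperature. Measured by: TR-FRET with Eu-cAMP and labeled anti-cAMP, 671 nm. Replicates: singlicate.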
# TMEM16A inh: TMEM16A chloride channel inhibitors, primary screen, cell-based, HTS. Anoctamin-1 (Mus musculus), Q8BHY3. HEK293 TMEM16A/YFP iodide influx fluorescence, ionomycin. normalized B-score (activity score, 25-100; higher = stronger inhibition) at 10 µM. actives 1.2% (n = 310,000);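 active = ratio plate-corrected score three or more library SD toward inhibition, starting fluorescence score within five deviations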;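 also: score derived from kinetic fluorescence span divided by baseline fluorescence per well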
# MIN6 prolif: inducers of MIN6 beta-cell proliferation, primary screen, ATP luminescence, uHTS. proliferation, % at 10 µM. actives 0.29% (n = 330,000). MIN6 cells proliferation, ATPlite luminescence, 48 h; cells starved in 0.2% serum; 100% = growth in 10% serum. AID 2380, 2010;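 active = compounds whose signal lies at least 3.5 SD above the mean of all wells on their plate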;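 also: 0% = DMSO-treated cells in low-serum medium and 100% = 10% serum control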
# ANO1 activ: TMEM16A chloride channel activators or potentiators, primary screen, cell-based, HTS | AID 623877, 2012 | HEK293 TMEM16A/YFP-H148Q/I152L, iodide quench fluorescence; active compounds read low | Anoctamin-1 (Mus musculus), Q8BHY3 | B-score at 10 µM | actives 0.3% (n = 340,000);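 active = fluorescence-ratio B-score plate-corrected deviation score at least 3 library SD below zero, with starting fluorescence score within 5 deviations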;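 also: channel opened by trigger with iodide after compound preincubation; score built on the fluorescence ratio of max minus min over baseline; more negative score means more quench and so TMEM16A activation or potentiation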
# MC4R ag barr: MC4R agonists recruiting beta-arrestin, primary screen, cell-based, luminescence, agonist arm of biased-ligand search; U2OS MC4R beta-arrestin complementation; percent of melanotan II response, DMSO zero; activation, % at 8.9 µM; actives 0.98% (n = 360,000);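 active = activation above a per-plate cutoff, the mean activation of sample wells on that plate plus 3 SD, cut at about 8% in these data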
# HTR2A ag: mouse Htr2a agonists via beta-arrestin recruitment, primary screen, cell-based, luminescence; activation, % at 7.6 µM; actives 0.66% (n = 360,000); CHO-K1 mHTR2A beta-arrestin complementation; percent of 30 µM serotonin response; 5-hydroxytryptamine receptor 2A (Mus musculus), P35363;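 active = activation above a run cutoff, the mean activation of all tested compounds plus 3 SD, cut at about 14% in these data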;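 also: 0% = plate median of compound wells and 100% = 30 µM serotonin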
# MC4R barr conf: MC4R beta-arrestin agonists, retest, confirmation, cell-based, luminescence, U2OS | shares compounds with MC4R ag barr | U2OS MC4R beta-arrestin recruitment; scaled DMSO 0%, Melanotan II 100% | activation, % at 8.9 µM | actives 31% (n = 2,400);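 active = mean activation across replicates above the hit cutoff set in the earlier primary screen, cut at about 8% in these data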
# MOR-DOR barr ag: agonists of MOR-DOR heterodimerization, counter-screen for MC4R biased agonist project, cell-based, luminescence; shares compounds with MC4R ag barr; U2OS PathHunter beta-arrestin, beta-gal luminescence; percent of deltorphin B response, DMSO zero; activation, % at 9.2 µM; actives 5.8% (n = 2,400); AID 602194, 2012;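 active = mean activation across replicates exceeds the hit threshold derived in the earlier primary screen, cut at about 18% in these data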;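 also: 100% = deltorphin B at 0.9 µM final and 0% = DMSO alone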
# An asterisk follows results filed as active; i = inactive; . = no result shown.
SMILES,MC4R antagonist,TMEM16A inh,MIN6 prolif,ANO1 activ,MC4R ag barr,HTR2A ag,MC4R barr conf,MOR-DOR barr ag
COC(=O)c1ccc(NC(=O)c2nc(S(=O)(=O)Cc3cccc(C)c3)ncc2Cl)cc1,14,i,-7,i,-6,0,.,.
OC(CN1CCC(Cc2ccccc2)CC1)c1ccccc1 (centres undefined),12,i,-1,i,2,-9,.,.
COc1cccc(C(O)c2nc(/C=C/c3ccccc3)cs2)c1 (centres undefined),2,.,.,.,0,-10,.,.
COc1ccc(/C=C2/N=C(SCC(=O)Nc3cc(C)on3)N(c3ccccc3)C2=O)cc1,-7,i,.,i,11*,0,5,5
Cc1ccc(NC(=O)COC(=O)/C=C/c2cccc(Cl)c2)cc1S(=O)(=O)N1CCOCC1,-1,i,0,i,0,-1,.,.
COc1ccc(-c2nn(-c3ccccc3)cc2/C=C/C(=O)OCC(=O)Nc2ccc(C#N)cc2)cc1,3,i,-3,i,10*,1,-1,4
COC(=O)[C@]12CCCCC=C1N(CCC1=CCCCC1)C(=O)[C@H](CC(=O)NCCCN1CCCC1=O)C2,.,.,.,.,.,-1,.,.
CS(=O)(=O)Nc1cccc(NC(=O)C2Cc3c(-c4ccccc4)ccnc3O2)c1 (centres undefined),-5,.,.,.,-1,-1,.,.
C=C(C)c1cccc(C(C)(C)NC(=O)N2CCN(C(=O)OCC)CC2)c1,10,.,.,.,0,-2,.,.
COc1ccccc1NC(=S)NC(=O)c1ccc(-c2ccc(Cl)cc2)o1,13,i,-2,i,20*,3,0,2
COc1cc2c(-c3ccccc3)c(C)oc2cc1/C=N/NC(N)=S,23,i,-3,i,16*,2,8.7*,10
O=C(Nc1nnc([C@H]2C[C@H](O)[C@@H](CO)O2)s1)C(c1ccccc1)c1ccccc1,10,.,.,.,0,-1,.,.
CC1=CC2=NC(=O)/C(=C\c3cccn3CCOc3cc(C)ccc3C)C(=N)N2O1,5,i,-3,i,14*,-3,1,4
Cn1c(CNC(=O)c2ccc(Cl)c(Cl)c2)nnc1SCC(=O)Nc1sc2c(c1C#N)CCCC2,5,i,0,i,11*,0,11*,3
O=C(Nc1cccnc1)Nc1cccc(F)c1,12,i,-2,i,2,-1,.,.
COc1cc(/C=N/Nc2nc(Nc3ccccc3)nc(-n3nc(C)cc3C)n2)cc(OC)c1OC,21,i,-4,i,-3,3,.,.
CCN(CC)CCNC(=O)CS(=O)Cc1nc(-c2ccc(Cl)cc2)oc1C (centres undefined),-5,i,4,i,-2,6,.,.
CCn1c(SCC(=O)Nc2ccc(C(C)=O)cc2)nc2nc3c(cc2c1=O)CCCC3,11,i,0,i,19*,1,18*,2
CN(c1ccc(C(=O)NCc2ccncc2)cc1)S(=O)(=O)c1ccc(Cl)cc1,-5,i,2,i,-1,-3,.,.
C[C@H](CO)N1C[C@H](C)[C@@H](CN(C)Cc2ccc(C(=O)O)cc2)Oc2ccc(NS(=O)(=O)c3cn(C)cn3)cc2C1=O,15,.,2,i,-1,4,.,.
Cc1ccc(NC(=O)CSc2nncn2N)cc1C,10,i,-2,i,-1,4,.,.
CCC(=O)Nc1sc(C(=O)Nc2ccccc2OC)c(C)c1C(=O)OC,5,i,-3,i,11*,2,3,3
Nc1cc(=O)[nH]c(SCc2cccc3ccccc23)n1,4,i,-3,i,-1,-1,.,.
CN(C)c1ccc(/C=N\Nc2nc(-c3ccccc3)cc(=O)[nH]2)cc1,-1,i,-1,i,27*,-5,4,5
Cn1c(SCC(=O)c2ccc3c(c2)Cc2ccccc2-3)nnc1-c1ccccc1,0,i,2,i,11*,-2,9.4*,7
SMILES,MC4R antagonist,TMEM16A inh,MIN6 prolif,ANO1 activ,MC4R ag barr,HTR2A ag,MC4R barr conf,MOR-DOR barr ag
Cc1ccccc1Cn1ccc(NC(=O)c2cc3nc(-c4ccco4)cc(C(F)(F)F)n3n2)n1,11,i,0,i,15*,2,-1,5
Cc1ccccc1OC1(C)CCN(Cc2ccc(-c3ccccn3)cc2)C1 (centres undefined),9,.,.,.,15*,-2,4,8
Cc1cc(Br)ccc1SCC(=O)OC/C(O)=C(\C#N)c1nc2ccccc2[nH]1,20,i,-6,i,12*,-3,3,2
CCCn1nc(C(=O)N2CCN(S(=O)(=O)c3ccc(C)c(C)c3)CC2)c2ccccc2c1=O,9,.,-2,i,-3,-6,.,.
C=CCC[C@H](Cc1ccc(F)cc1)C(=O)OC[C@H](Cc1c[nH]c2ccccc12)NC(=O)[C@H](CC=C)CC(=O)N[C@H](CO)Cc1ccccc1,19,.,-4,i,11*,-2,2,5
COc1ccc(Cl)cc1NC(=O)C[n+]1cccc(C)c1,5,i,-2,i,1,-1,.,.
COc1ccc(NC(=O)c2ccc(-c3ccccc3C(F)(F)F)o2)cc1,3,i,-4,i,10*,-2,2,5
CN(C)S(=O)(=O)N1CCc2ccc(NC(=O)c3ccc(C(F)(F)F)cc3)cc2C1,0,i,-3,i,0,-5,.,.
O=C(C1CCC1)N1CCN(S(=O)(=O)c2ccc(Br)cc2Cl)CC1,3,i,1,i,0,3,.,.
O=C(Cc1ccc(NC2=NC3CS(=O)(=O)CC3S2)cc1)NCCc1ccccc1 (centres undefined),-1,i,0,i,-1,6,.,.
O=C(COC(=O)/C=C/c1cccs1)Nc1nc(-c2ccccc2)cs1,18,i,-6,i,32*,1,5,7
O=C1COc2ccc(C(=O)COC(=O)CCSc3ccc(Cl)cc3)cc2N1,6,i,-2,i,19*,-3,4,8
O=C(c1ccco1)N1CCN(C(=O)C(c2ccccc2)c2ccccc2)CC1,6,i,-1,i,-1,1,.,.
O=C(Cn1nnc(-c2ccc(F)cc2)n1)NC(=O)NC1CCCCC1,5,.,.,.,9.7*,10,2,5
